Assay results as given in article PMC3057505 (Journal of medicinal chemistry, 2010).
“Also recorded” adds a separate entry of the source.

Tests used:
[1] = target: aggregated amyloid peptide Aβ1-40 (Homo sapiens, UniProt P05067); assay: In vitro Aβ1-40 binding affinity by fluorescence titration; details: for decrease in Aβ binding affinity: compared to 4; for fold weaker Aβ binding affinity compared to 4: ratio of Kd vs compound 4
[2] = DPPH free radical scavenging assay; type: physicochemical; details: for DPPH free radical scavenging activity relative to quercetin: vs quercetin IC50 = 1.3 ± 1.1 μM; for fold less potent than quercetin in DPPH free radical scavenging: p < 0.05 vs quercetin
Aβ plaques [3] = details: APP or APP/PS1 mice; cited from earlier work
[4] = tested on: Aβ plaques in human AD brain sections; assay: Fluorescence staining of human AD brain sections; type: binding; details: 50 μM, 30 min, 9:1 PBS:EtOH, frozen sections 10 μm
Method in brief: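 Frozen 10 μm sections of human AD brain and age-matched control brain. Stained 30 min with 50 μM test compound in 9:1 PBS/EtOH, made by diluting a DMSO stock to 0.50 mM in EtOH and then into PBS/EtOH. Washed in turn with 75% aqueous EtOH, 95% EtOH and xylene. Plaque staining was read by fluorescence microscopy.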

Aβ plaques [5] = assay: In vivo BBB delivery to Aβ plaque-bearing PDAPP mouse brain; design: species or system PDAPP transgenic mice; details: single 50 mg/kg IP, ten-month-old PDAPP mice, sacrificed 48 h after injection
Method in brief: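 Ten-month-old PDAPP transgenic mice received a single ip dose of 50 mg/kg test compound, with vehicle-only controls (10% DMSO/PBS). At 48 h they were killed by transcardial perfusion with 4% PFA in PBS. Brains were cryoprotected, frozen, sectioned, postfixed 5 min in 4% PFA, washed in PBS and mounted. Plaque fluorescence was imaged in hippocampal CA1 and dentate gyrus at 10× and 40×.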

Aβ plaques [6] = type: binding, APP/PS1 transgenic mouse
Method in brief: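 Brains from 11-month-old APP/PS1 mice (Tg2576 APP Swedish × M146L PS1 line) were perfused with 4% paraformaldehyde, cryoprotected in 20% sucrose and cut into 10 μm frozen sections, three per dilution point. Sections were stained 30 min with 50 μM test compound in 9:1 PBS/EtOH, then washed in 75% EtOH, 95% EtOH and xylene. S/N was taken as plaque fluorescence over background tissue.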

Sequence of aggregated amyloid peptide Aβ1-40 (P05067 672-711 limits assumed): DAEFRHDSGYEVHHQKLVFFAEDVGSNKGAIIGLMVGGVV

In the case of Oc1ccc(/C=C/c2ccc(O)cc2)cc1 [Compound 16], the “decrease in Aβ binding affinity” value [1] is reported as “three orders of magnitude weaker” and the “DPPH free radical scavenging activity relative to quercetin” value [2] is reported as “no less effective than quercetin”.

For Oc1ccc(/C=C/c2ccccc2/C=C/c2ccc(O)cc2)cc1 [Compound 7, (E,E)-1,2-bis(4-hydroxystyryl)benzene], the “decrease in Aβ binding affinity” value [1] was “two order of magnitude decrease” and the “fold less potent than quercetin in DPPH free radical scavenging” value [2] was 3 to 7 fold.

With Oc1cccc(/C=C/c2ccc(/C=C/c3ccc(O)c(O)c3)cc2)c1 [Compound 15, (E,E)-1-(3-hydroxystyryl)-4-(3,4-dihydroxystyryl)benzene] the “fold less potent than quercetin in DPPH free radical scavenging” value [2] was 3 to 7 fold.

For Oc1ccc(/C=C/c2ccc(/C=C/c3cccc(O)c3)cc2)cc1 [Compound 12, (E,E)-1-(4-hydroxystyryl)-4-(3-hydroxystyryl)benzene], the “fold weaker Aβ binding affinity compared to 4” value [1] was 370 fold, the “fold weaker Aβ binding affinity compared to 8” value ([1]; ratio of Kd vs compound 8) was 660 fold and the “DPPH free radical scavenging activity relative to quercetin” value [2] was “no less effective than quercetin”.

In the case of O=C(O)c1cc(/C=C/c2ccc(/C=C/c3ccc(O)c(C(=O)O)c3)c(F)c2)ccc1O [FSB], the “BBB penetration and binding to Aβ plaques” value (Aβ plaques [3]) is listed as “penetrate the blood – brain barrier (BBB) and bind to Aβ plaques”.

With Oc1ccc(/C=C/c2cccc(/C=C/c3ccc(O)cc3)c2)cc1 [Compound 6, (E,E)-1,3-bis(4-hydroxystyryl)benzene] the “decrease in Aβ binding affinity” value [1] was “two order of magnitude decrease” and the “DPPH free radical scavenging activity relative to quercetin” value [2] was “no less effective than quercetin”.

For Oc1cc(O)cc(/C=C/c2ccc(/C=C/c3cc(O)cc(O)c3)cc2)c1 [Compound 10, (E,E)-1,4-bis(3,5-dihydroxystyryl)benzene], the “staining of Aβ plaques in human AD brain sections” value (“staining of Aβ plaques” below) [4] was “bind specifically to Aβ plaques in human brain sections”, the “fold weaker Aβ binding affinity compared to 4” value [1] was 17 to 27 fold and the “fold less potent than quercetin in DPPH free radical scavenging” value [2] was 3 to 7 fold. The “BBB crossing and Aβ plaque binding in vivo” value (Aβ plaques [5]) was “crossed the BBB and bound to Aβ plaques in vivo”.

In the case of O=C(O)c1cc(/C=C/c2ccc(/C=C/c3ccc(O)c(C(=O)O)c3)cc2)ccc1O [Compound X-34], the “BBB penetration and binding to Aβ plaques” value (Aβ plaques [3]) is listed as “penetrate the blood – brain barrier (BBB) and bind to Aβ plaques”.

With Oc1ccc(/C=C/c2ccc(/C=C/c3ccccc3)cc2)cc1 [Compound 11, (E,E)-1-styryl-4-(4-hydroxystyryl)benzene] the “fold weaker Aβ binding affinity compared to 4” value [1] was 16 fold.

In the case of Oc1ccc(C#Cc2ccc(C#Cc3ccc(O)cc3)cc2)cc1 [Compound 17], the “fold weaker Aβ binding affinity compared to 4” value [1] is reported as 6 fold and the “fold loss in specificity compared to 4” value (Aβ plaques [6]; ratio of S/N vs compound 4) is reported as 2.4 fold.

With Oc1ccccc1/C=C/c1ccc(/C=C/c2ccccc2O)cc1 [Compound 9, (E,E)-1,4-bis(2-hydroxystyryl)benzene] the “fold weaker Aβ binding affinity compared to 4” value [1] was 84 fold, the “fold less potent than quercetin in DPPH free radical scavenging” value [2] was 3 to 7 fold and the “Aβ binding specificity” value (Aβ plaques [6]; APP/PS1 mouse brain sections) was “good binding specificity”.

With Oc1cccc(/C=C/c2ccc(/C=C/c3cccc(O)c3)cc2)c1 [Compound 8, (E,E)-1,4-bis(3-hydroxystyryl)benzene] the “staining of Aβ plaques” value [4] was “bind specifically to Aβ plaques in human brain sections” and the “BBB crossing and Aβ plaque binding in vivo” value (Aβ plaques [5]; 50 mg/kg) was “crossed the BBB and bound to Aβ plaques in vivo; also recorded: crossed the blood-brain-barrier and bound to Aβ plaques in vivo”.

For Oc1ccc(/C=C/c2ccc(/C=C/c3ccc(O)cc3)cc2)cc1 [Compound 4, (E,E)-1,4-bis(4-hydroxystyryl)benzene], the “staining of Aβ plaques” value [4] was “bind specifically to Aβ plaques in human brain sections”, the “DPPH free radical scavenging activity relative to quercetin” value [2] was “no less effective than quercetin” and the “BBB crossing and Aβ plaque binding in vivo” value (Aβ plaques [5]; 50 mg/kg) was “crossed the BBB and bound to Aβ plaques in vivo; also recorded: crossed the blood-brain-barrier and bound to Aβ plaques in vivo”.

In the case of Oc1ccc(/C=C/c2ccc(/C=C/c3cc(O)cc(O)c3)cc2)cc1 [Compound 14, (E,E)-1-(4-hydroxystyryl)-4-(3,5-dihydroxystyryl)benzene], the “fold weaker Aβ binding affinity compared to 4” value [1] is reported as 17 to 27 fold and the “fold less potent than quercetin in DPPH free radical scavenging” value [2] is reported as 3 to 7 fold.

For Oc1ccc(/C=C/c2ccc(/C=C/c3ccc(O)c(O)c3)cc2)cc1 [Compound 13, (E,E)-1-(4-hydroxystyryl)-4-(3,4-dihydroxystyryl)benzene], the “fold weaker Aβ binding affinity compared to 4” value [1] was 17 to 27 fold.
